This is a sample that favours compounds with a hit; in the whole collection about 3.7% have one here.
KCNK9 block – KCNK9 potassium channel inhibitors, primary screen, HEK293 cells, thallium flux | Potassium channel subfamily K member 9 (Homo sapiens), Q9NPC2 | actives 1.2% (n = 310,000) | AID 488922, 2010 | FluxOR thallium flux fluorescence; hits give low values | B-score at 10 µM;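 active = ratio B-score over 3 SD below the library mean, with starting fluorescence within 5 SD of its mean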;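 also: negative B-score means less thallium flux so channel inhibition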
KCNQ1 pot – potentiators or activators of KCNQ1 channel, primary screen, cell-based, thallium flux, high-throughput | Potassium voltage-gated channel subfamily KQT member 1 (Homo sapiens), P51787 | CHO-K1 KCNQ1, thallium flux FluxOR fluorescence; hits give high values | B-score at 10 µM | actives 0.35% (n = 310,000);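 active = fluorescence ratio B-score, a plate-corrected score, at least three library SD, with initial intensity B-score within 5 SD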
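Assay system: CHO-K1 cells stably expressing KCNQ1; Medium: assay buffer with matched DMSO; Also added: K+/Tl+ depolarizing stimulus; Dosing: single dose; Timing: dye 90 min, compound 20 min, room temperature; Measured by: kinetic FluxOR thallium fluorescence, 10-s 1-Hz baseline, 110-s post-stimulus read; Read-out: peak-minus-minimum fluorescence over initial fluorescence, negative-control normalized, B-scored.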
KCNK3 block – human KCNK3 channel inhibitors, primary screen, CHO cells, FluxOR thallium flux, B-score | FluxOR fluorescence; hits give low values | B-score at 10 µM | actives 0.84% (n = 340,000) | AID 602410, 2012;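 active = B-score under library mean minus 4 SD, starting fluorescence ratio at most library mean plus 5 SD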;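 also: more negative B-score means stronger inhibition of thallium flux through KCNK3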
Target sequence (O14649 whole entry, looked up): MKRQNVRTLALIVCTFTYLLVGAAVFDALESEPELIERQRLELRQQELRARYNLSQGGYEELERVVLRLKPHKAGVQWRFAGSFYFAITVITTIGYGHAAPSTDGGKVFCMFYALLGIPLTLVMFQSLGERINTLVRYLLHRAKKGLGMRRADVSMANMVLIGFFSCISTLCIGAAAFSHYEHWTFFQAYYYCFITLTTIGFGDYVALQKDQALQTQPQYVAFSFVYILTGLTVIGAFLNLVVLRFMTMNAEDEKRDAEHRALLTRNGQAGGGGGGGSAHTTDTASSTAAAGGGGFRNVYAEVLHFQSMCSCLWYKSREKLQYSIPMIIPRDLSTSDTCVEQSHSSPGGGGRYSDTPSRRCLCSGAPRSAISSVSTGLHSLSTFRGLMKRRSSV
KCNQ1 inh – inhibitors of human KCNQ1 channel, primary screen, cell-based, thallium flux, high-throughput; AID 2642, 2010; Potassium voltage-gated channel subfamily KQT member 1 (Homo sapiens), P51787; actives 1.3% (n = 310,000); B-score at 10 µM; CHO-K1 KCNQ1, FluxOR thallium flux fluorescence; hits give high values;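 active = compounds whose thallium flux B-score, printed positive for inhibition, exceeds three library SD while starting fluorescence stays within three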;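 also: channel opened by potassium depolarization with thallium stimulus after 20 min compound exposure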
Kir21 block – inhibitors of mouse Kir2.1 inward-rectifier potassium channel; Inward rectifier potassium channel 2 (Mus musculus), P35561; HEK293-Kir2.1, FluxOR thallium flux fluorescence; hits give low values; B-score at 10 µM; actives 0.85% (n = 310,000);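 active = fluorescence ratio B-score at or below minus 3 SD of library scores, with starting-brightness B-score within 2 SD, cut at about -4.2 in these data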;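 also: channel flux triggered by added potassium and thallium sulfate stimulus; B-score of peak minus minimum fluorescence over baseline after thallium stimulus; more negative B-score means stronger Kir2.1 block with less thallium influx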
hERG protect – hERG rescue from dofetilide block, primary screen, cell-based, CHO-hERG, FluxOR thallium flux, dofetilide IC70; AID 1511, 2009; actives 0.51% (n = 310,000); activation (rescue from dofetilide block), less the hit threshold, % at 10 µM; Voltage-gated inwardly rectifying potassium channel KCNH2 (Homo sapiens), Q12809; dofetilide IC70 present;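 active = activation above the mean of controls blocked by dofetilide plus 5 SD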;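 also: thallium influx through hERG after potassium depolarization seen as dye fluorescence rise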
KCNQ1 block val – KCNQ1 potassium channel inhibitors, confirmation, cell-based, Tl flux, duplicate. actives 93% (n = 1,600). KCNQ1 cell line, FluxOR thallium flux fluorescence. inhibition, % at 10 µM. shares compounds with KCNQ1 inh;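 active = primary screen active, with duplicate mean exceeding buffer control mean plus 3 SD of buffer wells, cut at about 28% in these data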;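 also: 0% = buffer control ratio and 100% = XE991 inhibitor control ratio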
CHO KCNQ1 ctr – thallium flux effects in parental CHO cells, counter-screen for KCNQ1 inhibitor project, cell-based, Tl flux. shares compounds with KCNQ1 inh. parental CHO-K1, FluxOR thallium flux fluorescence ratio; hits give low values; zero means no signal rise above baseline. fluorescence ratio (Tl flux) at 10 µM. actives 21% (n = 1,600);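 active = mean of duplicate thallium-flux fluorescence ratios in parental host cells more than 5 SD below the buffer control mean, cut at about 0.38 in these data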;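 also: ratio is peak minus minimum fluorescence divided by baseline fluorescence; actives read low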
KCNQ1 ephys val – KCNQ1 channel inhibitors, confirmation, orthogonal assay, cell-based, automated electrophysiology | shares compounds with KCNQ1 inh | KCNQ1-CHO cells, automated patch clamp current | calls only at 10 µM | actives 20% (n = 490) | AID 624120, 2012;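 active = KCNQ1 current drop exceeding 3 SD of negative control wells, seen in both duplicate runs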;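 also: steady state current during a 2 s step from -80 to +40 mV; negative values mean current inhibition and positive values mean potentiation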
KCNQ2 inh – KCNQ2 channel inhibition, selectivity assay for KCNQ1 inhibitor project, cell-based. shares compounds with KCNQ1 inh. KCNQ2 cells, FluxOR thallium flux fluorescence. inhibition, % at 10 µM. actives 71% (n = 1,600). AID 651746, 2012;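 active = mean percent inhibition of the KCNQ2 thallium signal more than 5 SD above the buffer-only control wells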;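 also: KCNQ2 expressed in CHO cells; 0% = buffer control wells and 100% = XE-991 inhibitor control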
KCNQ1 KCNE1 spec – KCNQ1/KCNE1 channel inhibition, selectivity assay for KCNQ1 inhibitor project, CHO-K1 cells, thallium flux, FluxOR; shares compounds with KCNQ1 inh; FluxOR thallium flux fluorescence; inhibition, % at 10 µM; actives 77% (n = 1,600);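 active = mean percent inhibition of duplicate wells above the buffer-only control mean plus 3 SD of those controls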;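 also: 0% = buffer only wells and 100% = XE-991 inhibitor control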
* = called active by the depositor.

For Cc1cc(C)cc(OCC(=O)OCC(=O)N2CC(=O)Nc3ccccc32)c1 the results were KCNK9 block inactive, KCNQ1 pot inactive, KCNK3 block inactive, KCNQ1 inh inactive, Kir21 block 0.01 and hERG protect -3.4.
`Cc1cc(NC(=O)c2cccc3c2C(=O)N(C2CCCCC2)C3)ccc1Br` gave KCNK9 block inactive, KCNQ1 pot inactive, KCNK3 block inactive, KCNQ1 inh inactive, Kir21 block -0.1 and hERG protect -4.7.
Screening COc1ccc(Nc2ccccc2NC(=O)c2ccccc2Br)cc1 returned KCNK9 block inactive, KCNQ1 pot inactive, KCNK3 block inactive, KCNQ1 inh 11*, Kir21 block -1.27, hERG protect -7.8, KCNQ1 block val 89.0*, CHO KCNQ1 ctr 0.443, KCNQ2 inh 94.3%* and KCNQ1 KCNE1 spec 89.5%*.
C[n+]1c(/C=C/c2ccc(O)cc2)ccc2ccccc21 was read as KCNK9 block inactive, KCNQ1 pot inactive, KCNK3 block inactive, KCNQ1 inh inactive, Kir21 block -0.11 and hERG protect -11.1.
Screening C=CCNC(=S)Nc1ccc(OC(F)F)c(Cl)c1 returned KCNK9 block inactive, KCNQ1 pot inactive, KCNK3 block inactive, KCNQ1 inh 9*, Kir21 block -0.18, hERG protect -12.9, KCNQ1 block val 0.0, CHO KCNQ1 ctr 0.526, KCNQ2 inh 61.0%* and KCNQ1 KCNE1 spec inactive.
Screening N#CCC(=O)Nc1ccc(C(=O)OC(C(=O)Nc2cc(C(F)(F)F)ccc2Cl)c2ccccc2)cc1 (configuration not stated) returned KCNK9 block inactive, KCNQ1 pot inactive, KCNK3 block inactive, KCNQ1 inh inactive, Kir21 block 2.56 and hERG protect -9.3.
COc1ccc(-c2cc(C(=O)N3CCN(c4ccccc4F)CC3)c3ccccc3n2)c(OC)c1 was read as KCNK9 block inactive, KCNQ1 pot inactive, KCNK3 block inactive, KCNQ1 inh 7*, Kir21 block 1.4, hERG protect -19.1, KCNQ1 block val 110.5*, CHO KCNQ1 ctr 0.394, KCNQ1 ephys val inactive, KCNQ2 inh inactive and KCNQ1 KCNE1 spec 176.0%*.
Screening O=C(CN1C(=O)COc2ccc(S(=O)(=O)N3CCCCCC3)cc21)NCc1ccc(F)cc1 returned KCNK9 block inactive, KCNQ1 pot inactive, KCNK3 block inactive, KCNQ1 inh inactive, Kir21 block -3.27 and hERG protect -9.2.
For Cc1ccccc1Nc1cc(C)c2c(O)cccc2n1 the results were KCNK9 block inactive, KCNQ1 pot inactive, KCNK3 block inactive, KCNQ1 inh 7*, Kir21 block -7.18*, hERG protect -21.6, KCNQ1 block val 31.0*, CHO KCNQ1 ctr 0.532, KCNQ2 inh 71.3%* and KCNQ1 KCNE1 spec inactive.
`CN(c1ccc(C(=O)COC(=O)C2CC2)cc1)S(C)(=O)=O` gave KCNK3 block inactive.
Screening O=C(COc1ccc(Nc2ccccc2)cc1)Nc1ccncc1 returned KCNK9 block inactive, KCNQ1 pot inactive, KCNK3 block inactive, KCNQ1 inh 8*, Kir21 block -1.29, hERG protect -21.5, KCNQ1 block val 94.5*, CHO KCNQ1 ctr 0.538, KCNQ2 inh inactive and KCNQ1 KCNE1 spec inactive.
CCOC(=O)c1c(C)[nH]c(C(=O)C(C)OC(=O)c2cccc(OCc3c(C)noc3C)c2)c1C (configuration not stated) was read as KCNK9 block inactive, KCNQ1 pot inactive, KCNK3 block -11.6*, KCNQ1 inh 17*, Kir21 block 0.47, hERG protect -3.5, KCNQ1 block val 127.0*, CHO KCNQ1 ctr 0.465, KCNQ1 ephys val inactive, KCNQ2 inh 108.7%* and KCNQ1 KCNE1 spec 138.5%*.
Screening Nc1ncc(Br)cc1S(=O)(=O)NCCc1ccccc1 returned KCNK9 block inactive, KCNQ1 pot inactive, KCNK3 block inactive, KCNQ1 inh inactive, Kir21 block 0.46 and hERG protect -1.0.
O=C(O)C1OC1(c1ccccc1Cl)c1ccccc1Cl (configuration not stated) was read as KCNK3 block inactive.
For Cc1nnc2n1N=C(c1ccc(F)cc1F)CS2 the results were KCNK3 block inactive.
`CCOC(=O)[C@@H]1[C@H]2COc3cc(OC)ccc3[C@H]2N2C(=O)N(c3cccc(F)c3)C(=O)[C@@]12C` gave KCNK3 block inactive.

Compound activity: PubChem, Johns Hopkins Ion Channel Center
